Measurements reported in ChEMBL document CHEMBL1140895, “Synthesis of antisense oligonucleotides containing 2'-O-psoralenylmethoxyalkyl adenosine for photodynamic regulation of point mutations in RNA” (Bioorg Med Chem, 2009).
Activity calls are given as the source filed them. No cut-off for these calls is given here.

Experiments:
[1] = Binding affinity to oligoribonucleotide ORN-U assessed as thermal stability by UV melting study
Outline: (§1)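 Duplex melting curves were recorded by UV absorbance with temperature ramped at 1.0 °C/min. Each oligonucleotide was at 2.0 µM in 100 mM phosphate buffer (pH 7.0) containing 0.1 M NaCl.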

[2] = Binding affinity to oligoribonucleotide ORN-G assessed as thermal stability by UV melting study; outline: as §1
[3] = Binding affinity to oligoribonucleotide ORN-U assessed as intercalation by fluorescence spectroscopy
[4] = Binding affinity to oligoribonucleotide ORN-U assessed as formation of stable A form like duplex with ORN-U by UV spectroscopy
[5] = Binding affinity to oligoribonucleotide ORN-U assessed as photo-cross-linking efficiency with ORN-U after UVA irradiation of 1 min by time course photo cross linking study
[6] = Binding affinity to oligoribonucleotide ORN-U assessed as photo cross linking activity by reversed phase HPLC
Outline: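 Equimolar 2′-Ps-oligo and ORN (2.0 µM each) were denatured at 85 °C for 5 min and slowly cooled to 37 °C in 100 mM sodium phosphate (pH 7.0) with 0.1 M NaCl. Samples were irradiated with UVA (365 nm transilluminator, 1.6 mW/cm²) and analysed by C18 reversed-phase HPLC (TEAA pH 7.0/acetonitrile gradient, 40 °C oven) to follow intact ORN and cross-linked product.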

[7] = Binding affinity to oligoribonucleotide ORN-G assessed as photo-cross-linking efficiency with ORN-G after UVA irradiation of 1 min by time course photo cross linking study
[8] = Binding affinity to oligoribonucleotide ORN-U assessed as photo-cross-linking efficiency with ORN-U after UVA irradiation of 120 min by time course photo cross linking study

SMILES	Tm [1]	Tm [2]	Activity [3]	Activity [4]	photo-cross-linking efficiency [5]	Activity [6]	photo-cross-linking efficiency [7]	Activity [8]
Cc1oc2c(C)c3oc(=O)cc(C)c3cc2c1COCCCCO[C@@H]1[C@H](OP(=O)(O)OC[C@H]2O[C@@H](n3ccc(N)nc3=O)C[C@@H]2OP(=O)(O)OC[C@H]2O[C@@H](n3cnc4c(N)ncnc43)C[C@@H]2OP(=O)(O)OC[C@H]2O[C@@H](n3cnc4c(=O)[nH]c(N)nc43)C[C@@H]2OP(=O)(O)OC[C@H]2O[C@@H](n3ccc(N)nc3=O)C[C@@H]2OP(=O)(O)OC[C@H]2O[C@@H](n3cc(C)c(=O)[nH]c3=O)C[C@@H]2OP(=O)(O)OC[C@H]2O[C@@H](n3ccc(N)nc3=O)C[C@@H]2OP(=O)(O)OC[C@H]2O[C@@H](n3ccc(N)nc3=O)C[C@@H]2O)[C@@H](COP(=O)(O)O[C@H]2C[C@H](n3cnc4c(N)ncnc43)O[C@@H]2COP(=O)(O)O[C@H]2C[C@H](n3ccc(N)nc3=O)O[C@@H]2COP(=O)(O)O[C@H]2C[C@H](n3ccc(N)nc3=O)O[C@@H]2COP(=O)(O)O[C@H]2C[C@H](n3cnc4c(=O)[nH]c(N)nc43)O[C@@H]2COP(=O)(O)O[C@H]2C[C@H](n3ccc(N)nc3=O)O[C@@H]2COP(=O)(O)O[C@H]2C[C@H](n3cnc4c(N)ncnc43)O[C@@H]2COP(=O)(O)O[C@H]2C[C@H](n3cc(C)c(=O)[nH]c3=O)O[C@@H]2CO)O[C@H]1n1cnc2c(N)ncnc21	64 °C	60.2 °C	Active	Active				
Cc1cn([C@H]2C[C@H](OP(=O)(O)OC[C@H]3O[C@@H](n4cnc5c(N)ncnc54)C[C@@H]3OP(=O)(O)OC[C@H]3O[C@@H](n4ccc(N)nc4=O)C[C@@H]3OP(=O)(O)OC[C@H]3O[C@@H](n4cnc5c(=O)[nH]c(N)nc54)C[C@@H]3OP(=O)(O)OC[C@H]3O[C@@H](n4ccc(N)nc4=O)C[C@@H]3OP(=O)(O)OC[C@H]3O[C@@H](n4ccc(N)nc4=O)C[C@@H]3OP(=O)(O)OC[C@H]3O[C@@H](n4cnc5c(N)ncnc54)C[C@@H]3OP(=O)(O)OC[C@H]3O[C@@H](n4cnc5c(N)ncnc54)C[C@@H]3OP(=O)(O)OC[C@H]3O[C@@H](n4ccc(N)nc4=O)C[C@@H]3OP(=O)(O)OC[C@H]3O[C@@H](n4cnc5c(N)ncnc54)C[C@@H]3OP(=O)(O)OC[C@H]3O[C@@H](n4cnc5c(=O)[nH]c(N)nc54)C[C@@H]3OP(=O)(O)OC[C@H]3O[C@@H](n4ccc(N)nc4=O)C[C@@H]3OP(=O)(O)OC[C@H]3O[C@@H](n4cc(C)c(=O)[nH]c4=O)C[C@@H]3OP(=O)(O)OC[C@H]3O[C@@H](n4ccc(N)nc4=O)C[C@@H]3OP(=O)(O)OC[C@H]3O[C@@H](n4ccc(N)nc4=O)C[C@@H]3O)[C@@H](CO)O2)c(=O)[nH]c1=O	67.3 °C	58.9 °C						
Cc1oc2c(C)c3oc(=O)cc(C)c3cc2c1CO[C@@H]1[C@H](OP(=O)(O)OC[C@H]2O[C@@H](n3ccc(N)nc3=O)C[C@@H]2OP(=O)(O)OC[C@H]2O[C@@H](n3cnc4c(N)ncnc43)C[C@@H]2OP(=O)(O)OC[C@H]2O[C@@H](n3cnc4c(=O)[nH]c(N)nc43)C[C@@H]2OP(=O)(O)OC[C@H]2O[C@@H](n3ccc(N)nc3=O)C[C@@H]2OP(=O)(O)OC[C@H]2O[C@@H](n3cc(C)c(=O)[nH]c3=O)C[C@@H]2OP(=O)(O)OC[C@H]2O[C@@H](n3ccc(N)nc3=O)C[C@@H]2OP(=O)(O)OC[C@H]2O[C@@H](n3ccc(N)nc3=O)C[C@@H]2O)[C@@H](COP(=O)(O)O[C@H]2C[C@H](n3cnc4c(N)ncnc43)O[C@@H]2COP(=O)(O)O[C@H]2C[C@H](n3ccc(N)nc3=O)O[C@@H]2COP(=O)(O)O[C@H]2C[C@H](n3ccc(N)nc3=O)O[C@@H]2COP(=O)(O)O[C@H]2C[C@H](n3cnc4c(=O)[nH]c(N)nc43)O[C@@H]2COP(=O)(O)O[C@H]2C[C@H](n3ccc(N)nc3=O)O[C@@H]2COP(=O)(O)O[C@H]2C[C@H](n3cnc4c(N)ncnc43)O[C@@H]2COP(=O)(O)O[C@H]2C[C@H](n3cc(C)c(=O)[nH]c3=O)O[C@@H]2CO)O[C@H]1n1cnc2c(N)ncnc21					3%			35%

Other lines, results leading:

Tm [1]	Tm [2]	Activity [3]	Activity [4]	photo-cross-linking efficiency [5]	Activity [6]	photo-cross-linking efficiency [7]	Activity [8]	SMILES
63.1 °C	59.1 °C	Active	Active	75%	Active	7%		Cc1oc2c(C)c3oc(=O)cc(C)c3cc2c1COCCO[C@@H]1[C@H](OP(=O)(O)OC[C@H]2O[C@@H](n3ccc(N)nc3=O)C[C@@H]2OP(=O)(O)OC[C@H]2O[C@@H](n3cnc4c(N)ncnc43)C[C@@H]2OP(=O)(O)OC[C@H]2O[C@@H](n3cnc4c(=O)[nH]c(N)nc43)C[C@@H]2OP(=O)(O)OC[C@H]2O[C@@H](n3ccc(N)nc3=O)C[C@@H]2OP(=O)(O)OC[C@H]2O[C@@H](n3cc(C)c(=O)[nH]c3=O)C[C@@H]2OP(=O)(O)OC[C@H]2O[C@@H](n3ccc(N)nc3=O)C[C@@H]2OP(=O)(O)OC[C@H]2O[C@@H](n3ccc(N)nc3=O)C[C@@H]2O)[C@@H](COP(=O)(O)O[C@H]2C[C@H](n3cnc4c(N)ncnc43)O[C@@H]2COP(=O)(O)O[C@H]2C[C@H](n3ccc(N)nc3=O)O[C@@H]2COP(=O)(O)O[C@H]2C[C@H](n3ccc(N)nc3=O)O[C@@H]2COP(=O)(O)O[C@H]2C[C@H](n3cnc4c(=O)[nH]c(N)nc43)O[C@@H]2COP(=O)(O)O[C@H]2C[C@H](n3ccc(N)nc3=O)O[C@@H]2COP(=O)(O)O[C@H]2C[C@H](n3cnc4c(N)ncnc43)O[C@@H]2COP(=O)(O)O[C@H]2C[C@H](n3cc(C)c(=O)[nH]c3=O)O[C@@H]2CO)O[C@H]1n1cnc2c(N)ncnc21
62.7 °C	58.8 °C	Active	Active	50%	Active	9%		Cc1oc2c(C)c3oc(=O)cc(C)c3cc2c1COCCCO[C@@H]1[C@H](OP(=O)(O)OC[C@H]2O[C@@H](n3ccc(N)nc3=O)C[C@@H]2OP(=O)(O)OC[C@H]2O[C@@H](n3cnc4c(N)ncnc43)C[C@@H]2OP(=O)(O)OC[C@H]2O[C@@H](n3cnc4c(=O)[nH]c(N)nc43)C[C@@H]2OP(=O)(O)OC[C@H]2O[C@@H](n3ccc(N)nc3=O)C[C@@H]2OP(=O)(O)OC[C@H]2O[C@@H](n3cc(C)c(=O)[nH]c3=O)C[C@@H]2OP(=O)(O)OC[C@H]2O[C@@H](n3ccc(N)nc3=O)C[C@@H]2OP(=O)(O)OC[C@H]2O[C@@H](n3ccc(N)nc3=O)C[C@@H]2O)[C@@H](COP(=O)(O)O[C@H]2C[C@H](n3cnc4c(N)ncnc43)O[C@@H]2COP(=O)(O)O[C@H]2C[C@H](n3ccc(N)nc3=O)O[C@@H]2COP(=O)(O)O[C@H]2C[C@H](n3ccc(N)nc3=O)O[C@@H]2COP(=O)(O)O[C@H]2C[C@H](n3cnc4c(=O)[nH]c(N)nc43)O[C@@H]2COP(=O)(O)O[C@H]2C[C@H](n3ccc(N)nc3=O)O[C@@H]2COP(=O)(O)O[C@H]2C[C@H](n3cnc4c(N)ncnc43)O[C@@H]2COP(=O)(O)O[C@H]2C[C@H](n3cc(C)c(=O)[nH]c3=O)O[C@@H]2CO)O[C@H]1n1cnc2c(N)ncnc21
